Results reported in ChEMBL document CHEMBL3769372, “Specific Inhibitors of HIV Capsid Assembly Binding to the C-Terminal Domain of the Capsid Protein: Evaluation of 2-Arylquinazolines as Potential Antiviral Compounds” (J Med Chem, 2016).
Residues, ends and D or L forms follow the SMILES beside them.

Experiments:
[1] = target: T1, Structural capsid protein (Human immunodeficiency virus 1, UniProt Q76129); assay: Binding affinity to recombinant N-terminal GST-tagged HIV1 NL4-3 capsid C-terminal domain (146 to 231 residues) incubated for 2 hrs by alphascreen assay
T1 sequence (Q76129 whole entry, the tested form may be a part): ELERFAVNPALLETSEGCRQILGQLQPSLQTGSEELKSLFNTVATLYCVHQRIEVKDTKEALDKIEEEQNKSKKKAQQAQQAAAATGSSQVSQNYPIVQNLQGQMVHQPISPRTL
Outline: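 AlphaScreen competition: GST-fused CA (60 nM) on glutathione acceptor beads and biotinylated peptide (30 nM) on streptavidin donor beads, beads 10 µg/ml. Buffer was PBS, 0.05% Tween 20, 2 mM DTT. Compounds were titrated 0.2–200 µM and incubated 2 h at RT, with emission read at 520–620 nm. Inhibition was normalized to DMSO-only (max) and buffer (min) controls.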

[2] = Cytotoxicity against human TZM-bl cells assessed as cell viability at 10 uM after 48 hrs by MTS assay relative to control; format: cell-based; conditions: read-out: Activity
Outline: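 TZM-bl cells (DMEM, 10% FBS, 10 mM HEPES) incubated with compound at 37 °C, 5% CO2 for 48 h in parallel with the infectivity assay; viability by MTS read-out. Tested in triplicate at 10 µM final, with titration 0.625–20 µM; values normalized to DMSO-only treated cells.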

[3] = target: T1, Structural capsid protein; assay: Binding affinity to HIV1 NL4-3 capsid at 25 degC by isothermal titration calorimetry
Outline: (§1)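 ITC at 25 °C (Auto-iTC200) in 30 mM MES pH 6.0, 10% glycerol, 2 mM 2-mercaptoethanol, 2% DMSO. Protein and peptide concentrations were set by HPLC amino acid analysis. 320–350 µM peptide ligand was injected in 2 µl steps into 23–33 µM protein until saturated. A buffer-only injection control was run, and titrations were repeated in two buffers of differing ionization enthalpy.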

[4] = test system: Human immunodeficiency virus 1; assay: Antiviral activity against HIV1 NL4-3 infected in human TZM-bl cells assessed as inhibition of viral replication administered 6 hrs postinfection measured 48 hrs by luciferase reporter gene assay; format: functional, organism-based; conditions: Human immunodeficiency virus 1, NL4-3, TZM-bl
Outline: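 TZM-bl cells infected with NL4-3 stock (from MT-4 co-culture) at MOI 1; at 6 h p.i. medium replaced with DMEM containing compound, refreshed at 30 h p.i.; supernatants collected at 52 h p.i. and titrated on fresh TZM-bl cells; infection read by luciferase at 48 h p.i.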

[5] = target: T1, Structural capsid protein; assay: Binding affinity to HIV1 NL4-3 capsid C-terminal domain (146 to 231 residues) by isothermal titration calorimetry; outline: as §1
[6] = target: T1, Structural capsid protein; assay: Binding affinity to full length HIV1 NL4-3 capsid (1 to 231 residues) by isothermal titration calorimetry; outline: as §1
[7] = Binding affinity to recombinant HIV1 NL4-3 capsid Y169A mutant by isothermal titration calorimetry; design: species or system Human immunodeficiency virus 1
Outline: (§2)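 Point mutants made by PCR, expressed solubly in E. coli BL21(DE3)RIL, enriched by ammonium sulphate fractionation (20–50%), then MonoS cation exchange (pH 5.5) and Superdex75 gel filtration. Binding by ITC at 25 °C in 30 mM MES pH 6.0, 10% glycerol, 2 mM 2-mercaptoethanol, 2% DMSO. 320–350 µM peptide ligand was injected in 2 µl steps into 23–33 µM protein, with a buffer-only control.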

[8] = Binding affinity to recombinant HIV1 NL4-3 capsid N183A mutant by isothermal titration calorimetry; design: species or system Human immunodeficiency virus 1; outline: as §2
[9] = Binding affinity to recombinant HIV1 NL4-3 capsid E187A mutant by isothermal titration calorimetry; design: species or system Human immunodeficiency virus 1; outline: as §2
[10] = Binding affinity to recombinant HIV1 NL4-3 capsid L211A mutant by isothermal titration calorimetry; design: species or system Human immunodeficiency virus 1; outline: as §2
[11] = Binding affinity to recombinant HIV1 NL4-3 capsid L211S mutant by isothermal titration calorimetry; design: species or system Human immunodeficiency virus 1; outline: as §2
[12] = test system: Human immunodeficiency virus 1; assay: Selectivity ratio of Kd for recombinant HIV1 NL4-3 capsid Y169A mutant to Kd for full length HIV1 capsid (1 to 231 residues)
Outline: (§3)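 Ratio of ITC-derived KD for each mutant CA to KD for wild-type CA. Titrations were at 25 °C in 30 mM MES pH 6.0, 10% glycerol, 2 mM 2-mercaptoethanol, 2% DMSO. Peptide ligand (320–350 µM) was injected into 23–33 µM protein, with a buffer-only control.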

[13] = test system: Human immunodeficiency virus 1; assay: Selectivity ratio of Kd for recombinant HIV1 NL4-3 capsid N183A mutant to Kd for full length HIV1 capsid (1 to 231 residues); outline: as §3
[14] = test system: Human immunodeficiency virus 1; assay: Selectivity ratio of Kd for recombinant HIV1 NL4-3 capsid E187A mutant to Kd for full length HIV1 capsid (1 to 231 residues); outline: as §3
[15] = test system: Human immunodeficiency virus 1; assay: Selectivity ratio of Kd for recombinant HIV1 NL4-3 capsid L211A mutant to Kd for full length HIV1 capsid (1 to 231 residues); outline: as §3
[16] = test system: Human immunodeficiency virus 1; assay: Selectivity ratio of Kd for recombinant HIV1 NL4-3 capsid L211S mutant to Kd for full length HIV1 capsid (1 to 231 residues); outline: as §3
[17] = target: T1, Structural capsid protein; assay: Binding affinity to full length HIV1 NL4-3 dimeric capsid (1 to 231 residues) by isothermal titration calorimetry
Outline: (§4)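 VP-ITC at 25 °C in 30 mM MES pH 6.0 with 10% glycerol, 2 mM 2-mercaptoethanol and 2% DMSO; protein concentrations by HPLC amino acid analysis. Ligand concentration was estimated by UV spectra after centrifugation to remove precipitate. 9 µl aliquots of 31 µM ligand went into 3.9 µM CA dimer or 3.1 µM CA CTD dimer to saturation. Ligand-into-buffer heat was subtracted.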

[18] = target: T1, Structural capsid protein; assay: Binding affinity to HIV1 NL4-3 dimeric capsid C-terminal domain (146 to 231 residues) by isothermal titration calorimetry; outline: as §4

OC(c1ccc(Nc2nc(-c3cccnc3)nc3ccccc23)cc1)(C(F)(F)F)C(F)(F)F showed an IC50 [1] greater than 100 µM and a viability at 48 h, 10 µM [2] of 46%.

O=C(O)c1ccc(-c2nc(-c3ccccc3)c(-c3ccccc3)[nH]2)cc1 gave a Kd [3] of 85 µM.

CCOC(=O)c1cccc(Nc2nc(-c3cccnc3)nc3ccccc23)c1 gave an IC50 [1] of 68 µM, an IC50 [4] of 5 µM and a viability at 48 h, 10 µM [2] of 83%.

CC(O)c1ccc(Nc2nc(-c3cccnc3)nc3ccccc23)cc1 (stereo not drawn) showed an IC50 [1] greater than 100 µM, an IC50 [4] greater than 10 µM and a viability at 48 h, 10 µM [2] of 98%.

CC(=O)c1ccc(Nc2nc(-c3cccnc3)nc3ccccc23)cc1 showed an IC50 [1] of 14 µM, an IC50 [4] of 8 µM and a viability at 48 h, 10 µM [2] of 93%.

In the case of N#Cc1ccc(Nc2nc(-c3ccncc3)nc3ccccc23)cc1, the IC50 [1] is reported as 4 µM, the IC50 [4] is reported as greater than 10 µM and the viability at 48 h, 10 µM [2] is reported as 96%.

With O=C(NCCF)c1ccc(Nc2nc(-c3cccnc3)nc3ccccc23)cc1 the IC50 [1] was 3 µM, the IC50 [4] was greater than 10 µM and the viability at 48 h, 10 µM [2] was 90%.

Compound NS(=O)(=O)c1ccc(Nc2nc(-c3cccnc3)nc3ccccc23)cc1 has an IC50 [1] of 80 µM, an IC50 [4] greater than 10 µM and a viability at 48 h, 10 µM [2] of 98%.

Compound CCNC(=O)c1ccc(Nc2nc(-c3cccnc3)nc3ccccc23)cc1 has an IC50 [1] greater than 100 µM, an IC50 [4] greater than 10 µM and a viability at 48 h, 10 µM [2] of 97%.

Compound O=C(NCCO)c1ccc(Nc2nc(-c3cccnc3)nc3ccccc23)cc1 has an IC50 [1] greater than 100 µM, an IC50 [4] greater than 10 µM and a viability at 48 h, 10 µM [2] of 100%.

In the case of CON(C)C(=O)c1ccc(Nc2nc(-c3cccnc3)nc3ccccc23)cc1, the IC50 [1] is reported as 37 µM, the IC50 [4] is reported as greater than 10 µM and the viability at 48 h, 10 µM [2] is reported as 97%.

Compound CC(=O)c1cccc(Nc2nc(-c3cccnc3)nc3ccccc23)c1 has an IC50 [1] of 30 µM, an IC50 [4] of 8 µM and a viability at 48 h, 10 µM [2] of 89%.

Compound CS(=O)(=O)c1ccc(Nc2nc(-c3ccncc3)nc3ccccc23)cc1 has an IC50 [1] greater than 100 µM, an IC50 [4] greater than 10 µM and a viability at 48 h, 10 µM [2] of 97%.

Compound CSc1ccc(Nc2nc(-c3ccncc3)nc3ccccc23)cc1 has an IC50 [4] of 10 µM and a viability at 48 h, 10 µM [2] of 95%.

CCOC(=O)c1ccc(Nc2nc(-c3cccnc3C)nc3ccccc23)cc1 gave an IC50 [1] of 14 µM, an IC50 [4] greater than 10 µM and a viability at 48 h, 10 µM [2] of 100%.

CC(=O)c1ccc(Nc2nc(-c3ccncc3)nc3ccccc23)cc1 showed an IC50 [1] of 9 µM, an IC50 [4] of 4.6 µM and a viability at 48 h, 10 µM [2] of 96%.

CC[C@H](C)[C@H](N)C(=O)N[C@H](C(=O)N[C@@H](Cc1ccccc1)C(=O)N[C@@H](CCC(=O)O)C(=O)N[C@@H](CC(=O)O)C(=O)N[C@@H](CC(C)C)C(=O)N[C@@H](CC(C)C)C(=O)N[C@@H](CC(=O)O)C(=O)N[C@@H](Cc1ccc(O)cc1)C(=O)N[C@@H](Cc1ccc(O)cc1)C(=O)NCC(=O)N1CCC[C@H]1C(N)=O)[C@@H](C)O (H-ITFEDLLDYYGP-NH2) gave a Kd [5] of 3 µM, a Kd [6] of 4 µM and a Kd [7] of 13 µM. The Kd [8] was 53 µM, the Kd [9] was 5 µM and the Kd [10] was 15 µM. The Kd [11] was 84 µM, the Selectivity ratio [12] was 3 and the Selectivity ratio [13] was 13. For the same compound, the Selectivity ratio [14] was 1, the Selectivity ratio [15] was 4 and the Selectivity ratio [16] was 21.

Compound CCOC(=O)c1ccc(Nc2nc(-c3ccncc3)nc3ccccc23)cc1 has an IC50 [1] of 8 µM, an IC50 [4] greater than 10 µM and a viability at 48 h, 10 µM [2] of 96%. The Kd [6] was 0.14 µM, the Kd [8] was 0.89 µM and the Kd [11] was 1.9 µM. For the same compound, the Kd [17] was 0.14 µM, the Kd [18] was 0.038 µM and the Selectivity ratio [13] was 7. The Selectivity ratio [16] was 14.

Work on C[S+]([O-])c1ccc(Nc2nc(-c3ccncc3)nc3ccccc23)cc1 (stereo not drawn) yielded an IC50 [1] greater than 100 µM, an IC50 [4] greater than 10 µM and a viability at 48 h, 10 µM [2] of 98%.

With CCOC(=O)Cc1ccc(Nc2nc(-c3cccnc3)nc3ccccc23)cc1 the IC50 [1] was greater than 100 µM, the IC50 [4] was greater than 10 µM and the viability at 48 h, 10 µM [2] was 98%.

Compound NC(=O)c1ccc(Nc2nc(-c3ccncc3)nc3ccccc23)cc1 has an IC50 [1] greater than 100 µM, an IC50 [4] greater than 10 µM and a viability at 48 h, 10 µM [2] of 97%.

In the case of CONC(=O)c1ccc(Nc2nc(-c3cccnc3)nc3ccccc23)cc1, the IC50 [1] is reported as 63 µM, the IC50 [4] is reported as greater than 10 µM and the viability at 48 h, 10 µM [2] is reported as 99%.

CCOC(=O)c1ccc(Nc2nc(-c3cccnc3)nc3ccccc23)cc1 gave an IC50 [1] of 47 µM, an IC50 [4] of 4.7 µM and a viability at 48 h, 10 µM [2] of 84%.

O=C(O)c1ccc(Nc2nc(-c3ccncc3)nc3ccccc23)cc1 showed an IC50 [1] greater than 100 µM, an IC50 [4] greater than 10 µM and a viability at 48 h, 10 µM [2] of 98%.

Compound OC(c1ccc(Nc2nc(-c3cccnc3)nc3ccccc23)cc1)C(F)(F)F (stereo not drawn) has an IC50 [1] greater than 100 µM, an IC50 [4] of 10 µM and a viability at 48 h, 10 µM [2] of 87%.

For CCOC(=O)c1cccc(Nc2nc(-c3ccncc3)nc3ccccc23)c1, the IC50 [1] was 21 µM, the IC50 [4] was 5.3 µM and the viability at 48 h, 10 µM [2] was 96%.

With CCOC(=O)c1ccccc1Nc1nc(-c2ccncc2)nc2ccccc12 the IC50 [1] was 37 µM, the IC50 [4] was greater than 10 µM and the viability at 48 h, 10 µM [2] was 97%.

With CCNS(=O)(=O)c1ccc(Nc2nc(-c3cccnc3)nc3ccccc23)cc1 the IC50 [1] was greater than 100 µM, the IC50 [4] was greater than 10 µM and the viability at 48 h, 10 µM [2] was 97%.

Compound O=C(c1ccc(Nc2nc(-c3cccnc3)nc3ccccc23)cc1)C(F)(F)F has an IC50 [1] greater than 100 µM and a viability at 48 h, 10 µM [2] of 62%.
